Measurements gathered from unrelated publications.
Each line is one published result; the experiments were not run side by side.
Observed: metabolic stability
Host: human

SMILES | medium | concentration | time | pH | setting | scaled CLint [mL/min/kg]
Cc1coc([C@H]2C[C@H]3[C@@H](C)SC(N)=N[C@@]3(c3ccc(F)cc3F)CO2)n1 | liver microsomes | – | – | – | – | < 8
Cc1ccc(F)c2cc(C(=O)N[C@@H]3CCC[C@H](N4CCN(S(C)(=O)=O)CC4)C3)[nH]c12 | hepatocytes | 0.5 µM | 2 h | – | – | 41
Nc1nc(-c2cc(F)cc(NC(=O)Nc3cc(F)cc(-c4c[nH]c(N)n4)c3)c2)c[nH]1 | liver microsomes | 5 µM | – | pH 7.4 | – | < 20.8
C[C@H]1SC(N)=N[C@@]2(c3ccc(F)cc3F)CO[C@@H](c3cnn(C)c3)C[C@@H]12 | liver microsomes | – | – | – | – | < 8
CC(C)(C)n1cc2c(n1)C(O)C(C)(C)C1(CCN(C(=O)c3ccc4[nH]ncc4c3)CC1)O2 (centres unmarked) | liver microsomes | – | – | – | – | 17
O=C1c2ncc(COc3ccccc3)cc2CCN1c1ccc(F)cc1 | liver microsomes | – | – | – | – | 19
O=C(Nc1ccc(N2C(=O)c3cccc(Cl)c3C2=O)c(Cl)c1)c1ncccc1Cl | liver microsomes | 1 µM | – | pH 7.4 | – | 17.2
Nc1nc(-c2cccc(NC(=O)Nc3cccc(-c4c[nH]c(N)n4)c3)c2)c[nH]1 | liver microsomes | 5 µM | – | pH 7.4 | – | < 20.8
CC(=O)Nc1cc(Nc2cc(NC3CC3)n3ncc(C#N)c3n2)ccc1N(C)C[C@@H]1CCCN1 | hepatocytes | 1 µM | – | – | serum-free | 0.8
Cc1cc([C@H]2C[C@H]3[C@@H](C)SC(N)=N[C@@]3(c3ccc(F)cc3F)CO2)on1 | liver microsomes | – | – | – | – | < 8
Nc1nc(-c2ccc(NC(=O)Nc3ccc(-c4c[nH]c(N)n4)c(F)c3)cc2F)c[nH]1 | liver microsomes | 5 µM | – | pH 7.4 | – | < 20.8
CC(C)N1Cc2cc(C(F)(F)F)ncc2C2=CN=C(NCc3c(F)ccc4c3CCO4)N3C=NC(C1=O)C23 (centres unmarked) | liver microsomes | 100 µM | 30 min | – | – | 5.65
CCCN(C)Cc1cc(-c2[nH]c3cccc(F)c3c(=O)c2C)ccc1Cc1ccc(OC(F)(F)F)cc1 | liver microsomes | – | – | – | – | 1040
O=C1NCCc2nc(OCc3cccc(F)c3)ccc21 | liver microsomes | – | – | – | – | 25
Cc1cc(NC(=O)Cc2ccc(F)c(C#N)c2)n(CC2CCCCC2)n1 | liver microsomes | – | – | – | – | 648
Cn1cc([C@H]2C[C@H]3CSC(N)=N[C@@]3(c3ccc(F)cc3F)CO2)cn1 | liver microsomes | – | – | – | – | 9.1
O=C1C2N=CN3C(NCc4c(F)ccc5c4CCO5)=NC=C(c4cnc(C(F)(F)F)cc4CN1CC(F)F)C23 (centres unmarked) | liver microsomes | 100 µM | 30 min | – | – | 11.4
O=C1c2ccc(COc3ccccc3)nc2CCN1c1ccc(F)cc1 | liver microsomes | – | – | – | – | 18
Cc1cc([C@H]2C[C@H]3CSC(N)=N[C@@]3(c3ccc(F)cc3F)CO2)on1 | liver microsomes | – | – | – | – | 55.2
CC(=O)N(C)C1CCN(c2cc(F)cc(NC(=O)c3cc4c(F)ccc(C)c4[nH]3)c2)C1 (centres unmarked) | hepatocytes | 0.5 µM | 2 h | – | – | 64
